The record followed here is ChEMBL document CHEMBL1158625, “Design of 1-piperazinyl-4-arylphthalazines as potent Smoothened antagonists” (Bioorg Med Chem Lett, 2010).

Calls of active or inactive are those of the source. No cut-off for these calls is given here. A value given as a limit tells only on which side of the number the result lay.

The species entered for one series is Mus musculus. The experiment in a line: Reduction in Gli1 mRNA expression in mouse skin after 6 hrs of treatment by RT-PCR. In kind it is functional, organism-based. In a few lines: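 Mouse hind flanks depilated with wax; five days later single oral dose 2, 20 or 100 mg/kg; skin harvested after 6 h; Gli1 RNA by quantitative real-time PCR normalized to RGS (Pitx2) RNA; four mice per group, two samples each; Dunnett's method; plasma levels also measured.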

Series [1] is described as follows: Clearance in mouse at 1 mg/kg, iv. To be noted: in vivo. On the set-up: dose 1 mg/kg, route intravenous. It is filed as ADME, organism-based.
Series [2] in a line: Clearance in dog at 0.5 mg/kg, iv. In kind it is ADME, organism-based, Canis lupus familiaris. On the set-up: dose 0.5 mg/kg, route intravenous. To be noted: in vivo.
Series [3] is described as follows: Metabolic stability in rat liver microsome assessed as compound turnover after 30 mins. To be noted: liver microsomes, read-out: Stability. In kind it is ADME. In a few lines: (§1)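 Pooled human or rat liver microsomes (0.25 mg/mL), 37 °C, phosphate buffer pH 7.4, test compound 1 µM; NADPH 1 mM final; quenched at 0 or 30 min with organic solvent; unchanged parent by reversed-phase LC-MS/MS; percent turnover from peak area at 30 versus 0 min.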
In general terms: Liver microsomes are vesicles of endoplasmic reticulum, rich in cytochrome P450 enzymes.

Another series has as its system Medulloblastoma cell. Kind of series: Antitumor activity against mouse Ptch+/- p53-/- medulloblastoma cells xenografted Harlan nu/nu mouse at 10 mg/kg, po qd administered after 8 days tumor implantation measured after 15 days. In kind it is functional, organism-based. Also noted: dose 10 mg/kg. In a few lines:
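Tumors from p53-/- Ptch+/- crossbred mice transplanted into immunocompromised mice; after 8 days animals randomized to compound 10 mg/kg QD oral or vehicle; tumor volume followed, reduction assessed day 15 versus treatment onset day 8; ten mice per group; Dunnett's method.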

Series [4] can be described thus: Half life in cynomolgus monkey at 0.5 mg/kg, iv. Also noted: dose 0.5 mg/kg, route intravenous. It is filed as ADME, organism-based, Macaca fascicularis. The following applies: in vivo.
The nature of series [5]: Oral bioavailability in mouse at 2 mg/kg. In kind it is ADME, organism-based. To be noted: in vivo.
A short description of series [6]: Oral bioavailability in rat at 2 mg/kg. To be noted: in vivo. In kind it is ADME, organism-based.
A short description of series [7]: Clearance in rat at 0.5 mg/kg, iv. It is filed as ADME, organism-based. On the set-up: dose 0.5 mg/kg, route intravenous. To be noted: in vivo.
Series [8] is described as follows: Half life in dog at 0.5 mg/kg, iv. It is filed as ADME, organism-based, Canis lupus familiaris. On the set-up: dose 0.5 mg/kg, route intravenous. The following applies: in vivo.
Series [9] is described as follows: Volume of distribution at steady state in rat at 0.5 mg/kg, iv. It is filed as ADME, organism-based. Also noted: dose 0.5 mg/kg, route intravenous. To be noted: in vivo, read-out: Vdss.
Series [10] in a line: Oral bioavailability in cynomolgus monkey at 2 mg/kg. In kind it is ADME, organism-based, Macaca fascicularis. The following applies: in vivo.
A short description of series [11]: Oral bioavailability in dog at 2 mg/kg. It is filed as ADME, organism-based, Canis lupus familiaris. The following applies: in vivo.
Series [12] can be described thus: Volume of distribution at steady state in cynomolgus monkey at 0.5 mg/kg, iv. The following applies: in vivo, read-out: Vdss. On the set-up: dose 0.5 mg/kg, route intravenous. In kind it is ADME, organism-based, Macaca fascicularis.
Series [13] is described as follows: Metabolic stability in human liver microsome assessed as compound turnover after 30 mins. In kind it is ADME. The following applies: liver microsomes, read-out: Stability. In a few lines:
as §1

Series [14] is described as follows: Volume of distribution at steady state in mouse at 1 mg/kg, iv. In kind it is ADME, organism-based. Also noted: dose 1 mg/kg, route intravenous. To be noted: in vivo, read-out: Vdss.
Series [15] in a line: Half life in mouse at 1 mg/kg, iv. It is filed as ADME, organism-based. The following applies: in vivo. Also noted: dose 1 mg/kg, route intravenous.
Series [16] can be described thus: Volume of distribution at steady state in dog at 0.5 mg/kg, iv. Also noted: dose 0.5 mg/kg, route intravenous. In kind it is ADME, organism-based, Canis lupus familiaris. To be noted: in vivo, read-out: Vdss.
The next series deals with CYP2D6 (Homo sapiens, UniProt P10635). Kind of series: Inhibition of human CYP2D6 at 3 uM by HPLC-MS. In kind it is ADME.
CYP2D6, sequence (P10635 whole entry): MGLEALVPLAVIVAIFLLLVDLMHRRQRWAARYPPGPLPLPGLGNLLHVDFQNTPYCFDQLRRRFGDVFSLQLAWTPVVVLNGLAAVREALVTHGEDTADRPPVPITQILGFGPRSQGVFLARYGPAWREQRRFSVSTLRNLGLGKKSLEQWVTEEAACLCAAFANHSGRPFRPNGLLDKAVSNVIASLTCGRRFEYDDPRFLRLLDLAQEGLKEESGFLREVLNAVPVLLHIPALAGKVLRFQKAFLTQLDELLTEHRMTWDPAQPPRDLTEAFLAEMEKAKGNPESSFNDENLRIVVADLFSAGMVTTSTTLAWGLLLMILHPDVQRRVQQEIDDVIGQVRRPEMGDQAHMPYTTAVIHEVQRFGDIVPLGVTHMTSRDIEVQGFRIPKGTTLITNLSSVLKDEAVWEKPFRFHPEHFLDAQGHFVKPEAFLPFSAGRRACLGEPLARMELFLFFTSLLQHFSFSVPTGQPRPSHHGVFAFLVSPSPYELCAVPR
Series [17] is described as follows: Clearance in cynomolgus monkey at 0.5 mg/kg, iv. The following applies: in vivo. On the set-up: dose 0.5 mg/kg, route intravenous. It is filed as ADME, organism-based, Macaca fascicularis.
Another series deals with CYP3A4 (Homo sapiens, UniProt P08684). Kind of series: Inhibition of human CYP3A4 at 3 uM by HPLC-MS. It is filed as ADME.
CYP3A4, sequence (P08684 whole entry): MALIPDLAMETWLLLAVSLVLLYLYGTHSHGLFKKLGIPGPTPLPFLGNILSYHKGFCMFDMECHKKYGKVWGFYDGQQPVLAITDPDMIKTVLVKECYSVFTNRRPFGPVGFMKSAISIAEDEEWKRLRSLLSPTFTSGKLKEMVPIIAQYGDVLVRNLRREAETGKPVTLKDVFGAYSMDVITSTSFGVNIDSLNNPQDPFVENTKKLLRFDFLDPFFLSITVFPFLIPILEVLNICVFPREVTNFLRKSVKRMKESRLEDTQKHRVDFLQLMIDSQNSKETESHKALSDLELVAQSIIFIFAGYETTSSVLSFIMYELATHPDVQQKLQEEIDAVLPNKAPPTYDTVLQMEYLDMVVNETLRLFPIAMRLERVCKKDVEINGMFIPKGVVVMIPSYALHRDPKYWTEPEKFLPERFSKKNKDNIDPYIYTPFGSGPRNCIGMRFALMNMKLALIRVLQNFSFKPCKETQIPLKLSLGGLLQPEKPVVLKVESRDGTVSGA
Series [18] in a line: Half life in rat at 0.5 mg/kg, iv. In kind it is ADME, organism-based. On the set-up: dose 0.5 mg/kg, route intravenous. The following applies: in vivo.

Usually clearance stands for the volume of plasma or blood freed of the substance per unit of time. For orientation: half-life means the time in which the quantity being followed falls by half. The bioavailability is dose-corrected exposure relative to a reference, in per cent. Usually inhibition stands for the relative decrease from the control value, in per cent. As for `C[C@@H]1CN(C(=O)c2ccccc2)CCN1c1nnc(-c2ccc(C(F)(F)F)cc2)c2ccccc12`, the Activity result in the series filed under Mus musculus is “Dose-dependent effect”. Also, the clearance in series [1] is 5 mL/min/kg; in series [2] it was 3.33 mL/min/kg; in series [7] it was 6.83 mL/min/kg; in series [17] it was 8.83 mL/min/kg. In addition, the metabolised at 0.5 h in series [3] was found to be 11%; in [13], 13%. Besides, in the series on Medulloblastoma cell, the outcome was Active. Further, the half-life in series [4] was 4.3 h; in [8], 10 h; in series [15] it was 3.4 h; in [18], 9.5 h. The bioavailability in series [5] came out at 65%; in series [6] it was 39%; in series [10], 31%; in [11], 60%. The Vd worked out at 5.07 L/kg in series [9], 2.52 L/kg in series [12], 1.4 L/kg in series [14] and 2.96 L/kg in series [16]. Further, the inhibition at 3 µM at CYP2D6 is 15%; against CYP3A4, less than 10%.
